Assay outcomes as filed in PubChem.
S1P3 antag = S1P3 (human) receptor antagonism. inhibition, % at 4.98 µM. AID 485. CHO S1P3 NFAT-BLA reporter, FRET fluorescence, antagonist mode. 170,000 tested, 0.27% active;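 active means inhibition above the plate cutoff, the mean inhibition of test wells on that plate plus 3 SD, cut at about 28% in these data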;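 further: cells challenged with S1P at its EC80 of 0.8 µM; blue over green emission ratio from cleaved BLA substrate after 4 h stimulation; 0% = S1P-stimulated wells and 100% = unstimulated DMSO-only wells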
Biofilm kill mix = mixtures killing C. albicans biofilm. 120,000 tested, 0.02% active. C. albicans biofilm persisters + clotrimazole, fluorescence viability; primary screen in compound mixtures of four per well. inhibition, % at 7.6 µM. AID 1242;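 active means inhibition above 30.3% in the primary screen of four-compound pools, then above 30% when the compound was retested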;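 further: compounds exposed to preformed 24 h biofilms for 48 h; 0% = untreated biofilm control and 100% = clotrimazole plus chlorhexidine kill blank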
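Probe or stimulus – Clotrimazole 50 µg/mL co-treatment · System – C. albicans biofilms · Schedule – 24 h biofilm formation, then 48 h compound exposure, 37 °C · Evaluation – percent inhibition of biofilm viability · Technique – 2-h Alamar Blue fluorescence, 535/590 nm excitation/emission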
HMGR II inh = inhibitors of class II HMG-CoA reductase from Enterococcus faecalis | 190,000 tested, 0.41% active | inhibition, % at 10 µM | purified E. faecalis HMGR, NADPH absorbance 340 nm kinetic;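 active means inhibition above a set limit, the median over all tested compounds plus 3 SD, cut at about 9.5% in these data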;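 further: enzyme runs in reverse so mevalonate oxidation gives rising NADPH absorbance; 0% = complete reaction with DMSO and 100% = background rate lacking mevalonate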
Rad51 HR inh = Rad51 (human) homologous recombination inhibition. hRad51 DNA strand exchange, fluorescence dequenching. inhibition, % at 10 µM. 200,000 tested, 0.085% active;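 active means inhibition above 40% at the single screening dose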;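 further: 0% = DMSO control wells and 100% = blanks with heterologous ssDNA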
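System: human Rad51 nucleoprotein filaments preassembled on unlabelled ssDNA. Reagent: labelled 47-mer dsDNA for strand exchange. Schedule: 30-min compound preincubation and 15-min exchange, both room temperature. Measured by: FRET fluorescence dequenching, excitation 485 nm, emission 520 nm. Read-out: Fluorescence-based percent inhibition, control- and blank-normalised. Benchmarks: plate controls and plate blanks.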
S1P4 antag = human S1P4 receptor antagonism. O95977. inhibition, % at 4.98 µM. 220,000 tested, 0.26% active. S1P4-expressing cells, antagonist mode, reporter read-out; in the data active means inhibition above about 29%;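 further: 0% = wells stimulated with agonist and 100% = vehicle wells without agonist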
Target sequence (O95977 whole entry, looked up): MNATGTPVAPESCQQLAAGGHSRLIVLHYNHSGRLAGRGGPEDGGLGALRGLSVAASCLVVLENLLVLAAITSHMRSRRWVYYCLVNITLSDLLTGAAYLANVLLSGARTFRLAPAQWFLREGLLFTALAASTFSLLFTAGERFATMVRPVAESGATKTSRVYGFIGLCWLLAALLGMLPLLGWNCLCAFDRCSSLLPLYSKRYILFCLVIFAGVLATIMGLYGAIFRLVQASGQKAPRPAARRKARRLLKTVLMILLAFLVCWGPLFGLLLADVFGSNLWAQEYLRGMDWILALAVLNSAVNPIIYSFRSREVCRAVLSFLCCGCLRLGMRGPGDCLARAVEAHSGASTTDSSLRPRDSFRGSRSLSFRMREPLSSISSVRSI
S1P4 agonist = agonists of human S1P4 receptor; activation, % at 4.98 µM; 220,000 tested, 0.35% active; S1P4-expressing cell line, agonist reporter assay; AID 1509; in the data active means activation above about 11%;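 further: 0% = DMSO vehicle and 100% = reference agonist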
S1P4 agonist cf = human S1P4 agonism, confirmation | AID 1523 | 740 tested, 7% active | S1P4 agonist cell-based reporter assay | activation, % at 4.98 µM | shares compounds with S1P4 agonist; in the data active means activation above about 12%;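 further: 0% = vehicle and 100% = full reference agonist response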
S1P1 agonist = counter-screen for S1P4 agonists: agonists of human S1P1 | 740 tested, 4% active | activation, % at 4.98 µM | AID 1563 | S1P1 agonist cell-based assay, activation | shares compounds with S1P4 agonist; in the data active means activation above about 21%;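 further: 0% = vehicle wells and 100% = reference agonist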
* marks the source's active call; other numbers are inactive results. A selection: hits, their analogues and other compounds. The true share with any hit is near 1.2%.

How did Cn1c(NC(=O)CC(C)(C)C)cc(=O)n(C)c1=O do in these assays?
S1P3 antag: 17; HMGR II inh: -4; Rad51 HR inh: 1; S1P4 antag: -1; S1P4 agonist: 46*; S1P4 agonist cf: -2; S1P1 agonist: -3

How did O=C(CNc1n[nH]c(=O)[nH]c1=O)N/N=C/c1ccccc1 do in these assays?
S1P3 antag: -9; Biofilm kill mix: 16; Rad51 HR inh: 12; S1P4 antag: -2; S1P4 agonist: 1

How did COc1ccc(-c2cc(C(=O)NCc3cccs3)no2)cc1 do in these assays?
S1P3 antag: -3; Biofilm kill mix: 13; Rad51 HR inh: 0; S1P4 antag: -1; S1P4 agonist: 0

What do the screens show for `CCN(CC)c1ccc2c(C)c(Cl)c(=O)oc2c1`?
S1P3 antag: 6; Biofilm kill mix: 15; HMGR II inh: -1; S1P4 antag: -4; S1P4 agonist: 16*; S1P4 agonist cf: 8; S1P1 agonist: 9

How did CCn1c(SCC(=O)C(C)(C)C)nnc1-c1cccnc1 do in these assays?
S1P3 antag: -16; HMGR II inh: 0; Rad51 HR inh: -5; S1P4 antag: -24; S1P4 agonist: -3

Results for CCOC(=O)CSc1nnc(-c2cccc(Cl)c2)n1CC ?
S1P3 antag: -32; HMGR II inh: -1; Rad51 HR inh: 0; S1P4 antag: -1; S1P4 agonist: 2

How did CCOC(=O)N1CCN(Cc2nc(-c3ccc(Cl)cc3)no2)CC1 do in these assays?
HMGR II inh: -7; Rad51 HR inh: -13; S1P4 antag: -4; S1P4 agonist: 37*; S1P4 agonist cf: -2; S1P1 agonist: -3

What do the screens show for `COc1ccc(CCC(C)NCC2CCCCC2)cc1` (stereo not drawn)?
S1P3 antag: 8; Biofilm kill mix: 17; HMGR II inh: -4; Rad51 HR inh: -1; S1P4 antag: -2; S1P4 agonist: 0

How did CCO[C@H]1OC(C(N)=O)=C[C@@H](c2coc3ccccc3c2=O)[C@@H]1CCCO do in these assays?
S1P3 antag: -22; Biofilm kill mix: 21; HMGR II inh: 2; Rad51 HR inh: 0; S1P4 antag: 4; S1P4 agonist: 0

How did Cc1ccc(-c2csc(/C(C#N)=C(\O)CCl)n2)cc1 do in these assays?
S1P3 antag: 3; Biofilm kill mix: 19; HMGR II inh: 1; Rad51 HR inh: -1; S1P4 antag: -23; S1P4 agonist: 20*; S1P4 agonist cf: -3; S1P1 agonist: -5

How did CC(C)CC(c1nnnn1CCc1ccccc1)N1CCN(C(=O)c2ccco2)CC1 (stereo not drawn) do in these assays?
S1P3 antag: -5; HMGR II inh: -5; Rad51 HR inh: -11; S1P4 antag: -2; S1P4 agonist: 0

What do the screens show for `CC(C)CCNC(=O)C(=O)NC1CCCC1`?
S1P3 antag: 1; Biofilm kill mix: 10; HMGR II inh: 4; S1P4 antag: 14; S1P4 agonist: 57*; S1P4 agonist cf: -2; S1P1 agonist: -1

What do the screens show for `COc1cccc(Nc2nc(-c3sc(NC(=O)c4ccco4)nc3C)cs2)c1`?
HMGR II inh: -11; Rad51 HR inh: -2; S1P4 antag: -7; S1P4 agonist: 29*; S1P4 agonist cf: -3; S1P1 agonist: -4

What do the screens show for `Cc1ccc(/C=N/n2c(C3CCCCC3)n[nH]c2=S)s1`?
S1P3 antag: -9; Biofilm kill mix: 12; HMGR II inh: -2; Rad51 HR inh: 10; S1P4 antag: -10; S1P4 agonist: 21*; S1P4 agonist cf: -1; S1P1 agonist: 0

Results for NC(=O)C(c1ccccc1)C1CCCC1 (stereo not drawn) ?
HMGR II inh: 2; Rad51 HR inh: -2; S1P4 antag: 0; S1P4 agonist: 1

How did Cc1ccc(C(C(=O)NCc2ccco2)N(C(=O)CNC(=O)c2cccs2)c2c(C)cccc2C)cc1 (stereo not drawn) do in these assays?
S1P3 antag: -1; Biofilm kill mix: 17; HMGR II inh: 4; Rad51 HR inh: -10; S1P4 antag: -1; S1P4 agonist: 81*; S1P4 agonist cf: -2; S1P1 agonist: -2
